Measured values as given in ChEMBL document CHEMBL1649378, “Synthesis and biological evaluation of new derivatives of 2-substituted 4-hydroxybutanamides as GABA uptake inhibitors” (Eur J Med Chem, 2011).

Legend:
[1] = target: Sodium- and chloride-dependent GABA transporter 1 (Mus musculus) (UniProt P31648); assay: Inhibition of NO711 binding to mouse GAT1 by MS-binding assay; parameters: inhibition: concentration or dose not given beside the values; settings: for inhibition: concentration not given here
Outline: (§1)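 Binding assay on murine GAT1 with unlabelled NO711 as marker, quantified by LC-MS/MS on a triple quadrupole instrument. Compounds were first screened at 100 μM. Those cutting NO711 binding by at least 50% were rated active and then given pKi values.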

[2] = target: Sodium- and chloride-dependent GABA transporter 1 (Mus musculus) (UniProt P31648); assay: Inhibition of [3H]GABA uptake at GAT1 expressed in HEK cells; parameters: inhibition: concentration or dose not given beside the values; settings: HEK293; for inhibition: concentration not given here
[3] = system: Sodium- and chloride-dependent GABA transporter 2 (Mus musculus); assay: Inhibition of [3H]GABA uptake at GAT2 expressed in HEK cells at 100 uM; settings: HEK293
[4] = system: Sodium- and chloride-dependent GABA transporter 2 (Mus musculus); assay: Inhibition of [3H]GABA uptake at GAT2 expressed in HEK cells; parameters: inhibition: concentration or dose not given beside the values; settings: HEK293; for inhibition: concentration not given here
[5] = target: Sodium- and chloride-dependent GABA transporter 1 (Mus musculus) (UniProt P31648); assay: Remaining NO711 binding to mouse GAT1 by MS-binding assay
[6] = system: Sodium- and chloride-dependent GABA transporter 3 (Mus musculus); assay: Inhibition of [3H]GABA uptake at GAT3 expressed in HEK cells at 100 uM; settings: HEK293
[7] = system: HEK293; assay: Inhibition of [3H]GABA uptake at GAT4 expressed in HEK cells at 100 uM; assay type: cell-based
Outline: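 [³H]GABA uptake measured in HEK cells stably transfected with the individual murine GABA transporter subtypes GAT1–GAT4. Compounds were first screened at 100 μM, and results are given as % remaining GABA uptake (means). Those cutting uptake by at least 50% were rated active and then given pIC50 values.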

[8] = target: Sodium- and chloride-dependent GABA transporter 1 (Mus musculus) (UniProt P31648); assay: Inhibition of NO711 binding to mouse GAT1 at 100 uM by MS-binding assay; outline: as §1
[9] = target: Sodium- and chloride-dependent GABA transporter 1 (Mus musculus) (UniProt P31648); assay: Inhibition of [3H]GABA uptake at GAT1 expressed in HEK cells at 100 uM; settings: HEK293

Row | pIC50 [2] | inhibition [2] [%] | inhibition [4] [%] | remaining binding [5] [%] | pIC50 [4] | SMILES | other results
1 | 4.84 | – | – | – | – | O=C(NCc1ccc(F)cc1)C(CCO)N1CCN(C(c2ccccc2)c2ccccc2)CC1 (racemic) | pKi [1]: 4.82; inhibition [3]: 52%
2 | – | 93 | 65 | – | – | COc1ccc(CNC(=O)C(CCO)N2CCN(C(c3ccc(F)cc3)c3ccc(F)cc3)CC2)cc1 (racemic) | inhibition [1]: 101%
3 | 4.2 | – | – | 93 | 4.17 | O=C(NCc1ccccc1Cl)C(CCO)N1CCN(C(c2ccc(F)cc2)c2ccc(F)cc2)CC1 (racemic) | –
4 | 4.03 | – | – | 75 | 4.13 | O=C(NCc1ccc(F)cc1)C(CCO)N1CCN(C(c2ccc(F)cc2)c2ccc(F)cc2)CC1 (racemic) | –
5 | – | – | – | 98 | – | NC(=O)C(CCO)N1CCN(C(c2ccccc2)c2ccccc2)CC1 (racemic) | inhibition [6]: 83%
6 | – | 113 | 98 | – | – | O=C(NCc1ccccc1)C(CCO)N1CCOCC1 (racemic) | inhibition [1]: 95%
7 | – | 97 | 65 | 92 | – | O=C(NCc1ccccc1F)C(CCO)N1CCN(C(c2ccc(F)cc2)c2ccc(F)cc2)CC1 (racemic) | –
8 | – | 69 | – | – | 4.43 | O=C(NCCc1ccccc1)C(CCO)N1CCN(C(c2ccc(F)cc2)c2ccc(F)cc2)CC1 (racemic) | inhibition [1]: 98%
9 | 4.66 | – | – | – | 4.47 | O=C(NCc1ccccc1)C(CCO)N1CCN(C(c2ccccc2)c2ccccc2)CC1 (racemic) | pKi [1]: 4.96; inhibition [6]: 46%; inhibition [7]: 54%
10 | 4.19 | – | – | 63 | 4.33 | O=C(NCc1ccccc1)C(CCO)N1CCN(C(c2ccc(F)cc2)c2ccc(F)cc2)CC1 (racemic) | –
11 | 4.48 | – | – | – | 4.33 | O=C(NCc1ccccc1F)C(CCO)N1CCN(C(c2ccccc2)c2ccccc2)CC1 (racemic) | inhibition [8]: 55%
12 | – | 79 | 98 | – | – | O=C(NCc1ccc(Cl)cc1)C(CCO)N1CCNCC1 (racemic) | –
13 | 4.88 | – | – | – | 4.56 | O=C(NCc1ccc(Cl)cc1)C(CCO)N1CCN(C(c2ccccc2)c2ccccc2)CC1 (racemic) | pKi [1]: 4.33
14 | – | – | – | – | – | O=C(NCCc1ccccc1)C(CCO)N1CCN(C(c2ccccc2)c2ccccc2)CC1 (racemic) | inhibition [3]: 93%; inhibition [6]: 80%
15 | – | – | – | – | – | O=C(NCc1ccccc1Cl)C(CCO)N1CCN(C(c2ccccc2)c2ccccc2)CC1 (racemic) | inhibition [3]: 72%; inhibition [9]: 83%; inhibition [6]: 73%
16 | – | – | – | 61 | – | Cc1ccc(CNC(=O)C(CCO)N2CCN(C(c3ccccc3)c3ccccc3)CC2)cc1 (racemic) | –
17 | 4.14 | – | – | 102 | 4.35 | O=C(NCc1ccc(Cl)cc1)C(CCO)N1CCN(C(c2ccc(F)cc2)c2ccc(F)cc2)CC1 (racemic) | –
18 | 4.23 | – | – | 92 | 4.44 | Cc1ccc(CNC(=O)C(CCO)N2CCN(C(c3ccc(F)cc3)c3ccc(F)cc3)CC2)cc1 (racemic) | –
19 | – | 66 | 84 | – | – | NC(=O)C(CCO)N1CCN(C(c2ccc(F)cc2)c2ccc(F)cc2)CC1 (racemic) | inhibition [1]: 106%
20 | – | 75 | 49 | – | – | O=C(NCc1ccccc1)C(CCO)N1CCC(Cc2ccccc2)CC1 (racemic) | inhibition [1]: 86%
21 | – | – | – | – | – | COc1ccc(CNC(=O)C(CCO)N2CCN(C(c3ccccc3)c3ccccc3)CC2)cc1 (racemic) | inhibition [3]: 78%; inhibition [6]: 61%
22 | – | 84 | 110 | – | – | NC(=O)C(CCO)N1CCNCC1 (racemic) | –
23 | – | 63 | 98 | – | – | O=C(NCc1ccccc1)C(CCO)N1CCNCC1 (racemic) | inhibition [1]: 76%
